Measured values taken from the M2OR odorant receptor database.
Residue numbers refer to the chain shown, from its start.

Experiments:
Details in all cases: stereoisomer not certain
OR7A5 M81I = system: T1, OR7A5 M81I
T1 sequence (whole entry): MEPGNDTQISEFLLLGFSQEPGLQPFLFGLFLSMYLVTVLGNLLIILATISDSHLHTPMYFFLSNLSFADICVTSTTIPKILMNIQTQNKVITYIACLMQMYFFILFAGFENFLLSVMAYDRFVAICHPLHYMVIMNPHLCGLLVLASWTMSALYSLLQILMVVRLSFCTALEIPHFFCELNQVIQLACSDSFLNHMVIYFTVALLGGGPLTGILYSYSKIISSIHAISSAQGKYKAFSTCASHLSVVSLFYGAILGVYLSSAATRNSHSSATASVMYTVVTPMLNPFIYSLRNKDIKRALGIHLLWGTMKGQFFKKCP
Procedure, shortened: (§1)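 Each receptor–molecule pair is labelled responsive or non-responsive (inactive) according to whether the original authors judged the measured signal statistically different from baseline. The data were taken from the main text and supplementary material of published papers and checked for typos and inconsistencies. Assay methods differed by source, with transient luciferase assays in mammalian cell lines being common.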

OR7C1 (Homo sapiens) = target: T2, OR7C1 (Homo sapiens) (UniProt O76099)
T2 sequence (whole entry): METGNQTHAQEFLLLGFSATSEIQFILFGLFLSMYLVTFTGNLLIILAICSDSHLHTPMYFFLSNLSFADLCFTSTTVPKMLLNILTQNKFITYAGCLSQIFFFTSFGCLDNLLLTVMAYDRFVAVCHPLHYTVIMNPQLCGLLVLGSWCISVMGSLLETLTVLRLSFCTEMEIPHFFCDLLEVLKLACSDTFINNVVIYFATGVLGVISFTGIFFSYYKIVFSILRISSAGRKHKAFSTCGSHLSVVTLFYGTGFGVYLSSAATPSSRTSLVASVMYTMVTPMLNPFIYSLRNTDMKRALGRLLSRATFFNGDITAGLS
Procedure, shortened: as §1

OR7C1 V126I E171K = system: T3, OR7C1 V126I E171K
T3 sequence (whole entry): T2 sequence (whole entry) with V126I, E171K
Procedure, shortened: as §1

OR7C2 (Homo sapiens) = target: T4, OR7C2 (Homo sapiens) (UniProt O60412)
T4 sequence (whole entry): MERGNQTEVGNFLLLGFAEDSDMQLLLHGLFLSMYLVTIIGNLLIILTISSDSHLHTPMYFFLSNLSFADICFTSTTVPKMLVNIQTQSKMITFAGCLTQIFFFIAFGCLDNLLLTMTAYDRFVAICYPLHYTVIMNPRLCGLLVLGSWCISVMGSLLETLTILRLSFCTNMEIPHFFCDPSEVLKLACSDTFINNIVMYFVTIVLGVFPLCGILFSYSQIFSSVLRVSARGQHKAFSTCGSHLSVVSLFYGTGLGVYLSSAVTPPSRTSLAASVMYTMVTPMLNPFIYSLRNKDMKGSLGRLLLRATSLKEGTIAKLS
Procedure, shortened: as §1

OR7D2 (Homo sapiens) = target: T5, OR7D2 (Homo sapiens) (UniProt Q96RA2)
T5 sequence (whole entry): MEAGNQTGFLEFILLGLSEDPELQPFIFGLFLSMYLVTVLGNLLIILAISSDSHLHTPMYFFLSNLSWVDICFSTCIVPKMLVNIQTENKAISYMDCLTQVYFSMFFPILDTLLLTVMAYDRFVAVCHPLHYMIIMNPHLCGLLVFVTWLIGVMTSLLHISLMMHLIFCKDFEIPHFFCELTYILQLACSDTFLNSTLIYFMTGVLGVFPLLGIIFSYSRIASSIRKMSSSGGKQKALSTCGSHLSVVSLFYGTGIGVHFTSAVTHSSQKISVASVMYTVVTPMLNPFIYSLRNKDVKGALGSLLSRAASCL
Procedure, shortened: as §1

OR7D4 (Homo sapiens) = target: T6, OR7D4 (Homo sapiens) (UniProt Q8NG98)
T6 sequence (whole entry): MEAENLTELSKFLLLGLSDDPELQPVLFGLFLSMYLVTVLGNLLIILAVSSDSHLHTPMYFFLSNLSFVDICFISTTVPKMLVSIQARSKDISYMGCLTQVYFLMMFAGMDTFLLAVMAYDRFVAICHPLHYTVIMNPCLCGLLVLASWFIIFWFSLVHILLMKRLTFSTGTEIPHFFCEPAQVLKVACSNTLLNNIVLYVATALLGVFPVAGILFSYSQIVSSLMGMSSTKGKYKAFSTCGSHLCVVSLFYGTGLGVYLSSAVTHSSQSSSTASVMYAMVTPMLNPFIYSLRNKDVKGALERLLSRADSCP
Procedure, shortened: as §1

OR7D4 R88W = system: T7, OR7D4 R88W
T7 sequence (whole entry): T6 sequence (whole entry) with R88W
Procedure, shortened: as §1

OR7D4 = system: T8, OR7D4
T8 sequence (whole entry): T6 sequence (whole entry) with R88W, T133M
Procedure, shortened: as §1

OR7E24 (Homo sapiens) = target: T9, OR7E24 (Homo sapiens) (UniProt Q6IFN5)
T9 sequence (whole entry): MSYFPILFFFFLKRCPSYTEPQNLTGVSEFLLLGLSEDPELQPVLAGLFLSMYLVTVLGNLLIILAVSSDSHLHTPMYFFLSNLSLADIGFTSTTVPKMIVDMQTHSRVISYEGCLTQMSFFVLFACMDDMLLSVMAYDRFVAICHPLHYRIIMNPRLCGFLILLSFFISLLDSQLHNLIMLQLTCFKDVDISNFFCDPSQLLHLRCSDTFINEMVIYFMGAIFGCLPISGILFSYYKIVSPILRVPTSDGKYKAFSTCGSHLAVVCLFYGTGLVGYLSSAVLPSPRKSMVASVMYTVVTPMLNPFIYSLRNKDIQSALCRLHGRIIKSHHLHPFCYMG
Procedure, shortened: as §1

OR7G1 (Homo sapiens) = target: T10, OR7G1 (Homo sapiens) (UniProt Q8NGA0)
T10 sequence (whole entry): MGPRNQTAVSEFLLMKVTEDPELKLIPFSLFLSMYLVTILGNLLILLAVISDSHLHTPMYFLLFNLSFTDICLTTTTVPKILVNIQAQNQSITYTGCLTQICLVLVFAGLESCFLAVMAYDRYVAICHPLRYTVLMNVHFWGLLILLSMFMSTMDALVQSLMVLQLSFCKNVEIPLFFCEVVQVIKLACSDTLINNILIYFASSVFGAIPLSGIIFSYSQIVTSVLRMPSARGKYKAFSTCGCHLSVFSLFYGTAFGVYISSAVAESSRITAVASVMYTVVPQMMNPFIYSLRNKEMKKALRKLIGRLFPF
Procedure, shortened: as §1

Measured: odorant receptor agonist call;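 further: active if original authors judged signal statistically different from baseline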

CC1=C(O)C(=O)OC1C (configuration not stated)
inactive: all assays above

CC1=C(O)C(=O)C(C)O1 (configuration not stated)
inactive: all assays above

CC(=O)c1c(C)c([N+](=O)[O-])c(C(C)(C)C)c([N+](=O)[O-])c1C
inactive: OR7C1 (Homo sapiens) | OR7C2 (Homo sapiens) | OR7D2 (Homo sapiens) | OR7D4 (Homo sapiens) | OR7E24 (Homo sapiens) | OR7G1 (Homo sapiens)

CCCCC(S)C(C)CO (configuration not stated)
inactive: OR7C1 (Homo sapiens) | OR7C2 (Homo sapiens) | OR7D2 (Homo sapiens) | OR7D4 (Homo sapiens) | OR7E24 (Homo sapiens) | OR7G1 (Homo sapiens)

CCCCCCC=CCCC=O
inactive: all assays above

CC1=NC(C)C(C)S1 (configuration not stated)
inactive: all assays above

CCCC(S)CCOC(C)=O (configuration not stated)
inactive: all assays above

CCCCCC(S)C(C)CO (configuration not stated)
inactive: OR7C1 (Homo sapiens) | OR7C2 (Homo sapiens) | OR7D2 (Homo sapiens) | OR7D4 (Homo sapiens) | OR7E24 (Homo sapiens) | OR7G1 (Homo sapiens)

CCC1OC(=O)C(O)=C1C (configuration not stated)
inactive: all assays above

CCC(S)C(C)CO (configuration not stated)
inactive: OR7C1 (Homo sapiens) | OR7C2 (Homo sapiens) | OR7D2 (Homo sapiens) | OR7D4 (Homo sapiens) | OR7E24 (Homo sapiens) | OR7G1 (Homo sapiens)

CCC1OC(C)=C(O)C1=O (configuration not stated)
inactive: all assays above

Cc1cnc(C)c(C)n1
inactive: all assays above

CC(CO)CS (configuration not stated)
inactive: OR7C1 (Homo sapiens) | OR7C2 (Homo sapiens) | OR7D2 (Homo sapiens) | OR7D4 (Homo sapiens) | OR7E24 (Homo sapiens) | OR7G1 (Homo sapiens)

CC1CCCCCCCCCCCCC(=O)C1 (configuration not stated)
inactive: OR7C1 (Homo sapiens) | OR7C2 (Homo sapiens) | OR7D2 (Homo sapiens) | OR7D4 (Homo sapiens) | OR7E24 (Homo sapiens) | OR7G1 (Homo sapiens)

CCCCCC(=O)C(C)C(C)=O (configuration not stated)
inactive: OR7C1 (Homo sapiens) | OR7C2 (Homo sapiens) | OR7D2 (Homo sapiens) | OR7D4 (Homo sapiens) | OR7E24 (Homo sapiens) | OR7G1 (Homo sapiens)
